ChEMBL document CHEMBL4513216, “Probing the Open Global Health Chemical Diversity Library for Multistage-Active Starting Points for Next-Generation Antimalarials” (ACS Infect Dis, 2020)

Assay: Toxicity liver stage against HepG2, at 10uM
Assay type: cell-based
Set-up: test concentration 10 uM, cell line HepG2-A16-CD81EGFP
Details: human, HepG2-A16-CD81EGFP cells; read-out: INHIBITION
How it was run: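 Uninfected HepG2-A16-CD81EGFP cells, 3 × 10^3 per well, 1536-well, plated on prespotted compound at 10 μM final, parasite-free screening media added to match infected plates; puromycin 10 μM positive, DMSO 0.5% negative; run in parallel with 48 h PbLuc assay at 37 °C, 5% CO2; viability by CellTiter-Glo luminescence, normalized to controls.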

Row | Compound | cytotoxicity at 10 µM
1 | COc1cccc(-c2cc(C(=O)NCCCn3cnnc3)[nH]n2)c1 | 3.45%
2 | CN1CC2(CCC(C(=O)O)CC2)Oc2ccccc2C1=O (stereo not drawn) | 2%
3 | O=C(c1cccc(F)c1)N1C[C@H]2CN(Cc3ccccn3)C[C@H]2C1 | -1.92%
4 | O=C(CCc1ccccc1Br)NCC(=O)NCc1ccccc1 | 0.988%
5 | c1csc(N2CCN(Cc3nnnn3C3CC3)CC2)n1 | 8.96%
6 | Cc1ccc(-n2nnc(CC(=O)N3CCN(C(C)C)CC3)c2C)cc1 | -3.36%
7 | O=C(CCCOc1ccc(F)cc1F)N1CCCC(n2cccn2)C1 (stereo not drawn) | -4.75%
8 | CN1C(=O)COc2ccc(C(=O)Cn3cnc4ccsc4c3=O)cc21 | 8.69%
9 | Cc1ccc(N(C)C2CCN(C(=O)CCc3ccco3)CC2)nn1 | -7%
10 | CN1CCOC(CNCc2coc(-c3ccccc3)n2)C1 (stereo not drawn) | -5.1%
11 | O=C(CC1COCCN1C(=O)c1cscn1)c1ccccc1 (stereo not drawn) | 6.24%
12 | O=C(CS(=O)(=O)Cc1ccccc1)NC1CCCCNC1=O (stereo not drawn) | -1.46%
13 | COC(=O)N1CCC(CNC(=O)C2CC2)CC1 | -2.82%
14 | CC(=O)N1CCN(C(=O)NCCc2ccc(Cl)s2)CC1 | -11.6%
15 | NC(=O)COc1cccc(C(=O)N2CCCC(n3ccnc3)C2)c1 (stereo not drawn) | -9.63%
16 | CC(C)n1cnnc1CN(C)C(=O)c1cnn2ccccc12 | 1.31%
17 | CCOc1ncnc2c1CCN(Cc1csc(C)n1)CC2 | -68.1%
18 | Cn1cc(CN2CCc3nc(-c4ccccn4)nc(O)c3C2)cn1 | -3.81%
19 | Cc1ccc(Cn2ccc(NS(C)(=O)=O)n2)cc1 | -12.2%
20 | CCc1noc(C)c1C(=O)N1CCC(c2[nH]ncc2S(C)(=O)=O)C1 (stereo not drawn) | -6.94%
21 | CS(=O)(=O)N1CCC2(CCN(Cc3nccs3)CC2)CC1 | 8.28%

Row | Compound | cytotoxicity at 10 µM
22 | CCCS(=O)(=O)CCN1CCOC(c2ccsc2)C1 (stereo not drawn) | -2.69%
23 | CC1CCN(c2nc3c(cnn3-c3ccccc3)c(=O)[nH]2)CC1 | -9.5%
24 | Cc1ccc(F)cc1NC(=O)CNc1cccc2c1CCCC2 | 4.33%
25 | Cc1ccnc(NCCNC(=O)c2ccccc2NCC(=O)O)c1 | -12.7%
26 | N#Cc1cccnc1N1CCCC(CO)(CCOc2ccccc2)C1 (stereo not drawn) | 3.04%
27 | CN(Cc1ccc2c(c1)OCO2)C(=O)c1ccc(C2CCCNC2)cc1 (stereo not drawn) | -11.8%
28 | O=C(c1cccs1)N1CCN(CC2CC2)c2ncccc2C1 | 0.835%
29 | CC(C)c1nnc2sc(CC3CN(Cc4ccccc4)CCO3)nn12 (stereo not drawn) | -2.66%
30 | N#Cc1cc(S(N)(=O)=O)ccc1NC1CCc2cc(Cl)ccc21 (stereo not drawn) | 29.1%
31 | CC(=O)NCCC1CCCCN1S(=O)(=O)c1ccc2ccccc2c1 (stereo not drawn) | -125%
32 | N#CC(Sc1nnnn1C1CCOCC1)C1CCCCC1 (stereo not drawn) | 21.7%
33 | CCc1nc(CN2CCCN(C(=O)COCC3CC3)CC2)cs1 | -5.2%
34 | Cc1nn(C)cc1-c1cc(C(=O)NCC(C)(C)c2ccccc2F)n[nH]1 | 6.82%
35 | O=c1[nH]c2c(c(=O)n1C1CCCCC1)CCC2NCCc1ccccc1 (stereo not drawn) | -6.91%
36 | Cc1nccn1C1CCCN(C(=O)Cn2ccc(=O)n(C)c2=O)C1 (stereo not drawn) | -5.17%
37 | NC(=O)c1cc(NC(=O)N2CCCCCC2)ccc1F | 0.692%
38 | Cc1cc(=O)c2ccccc2n1CC1CCNC1 (stereo not drawn) | 5.98%
39 | CC(C)c1cc(N2CCC(C(C)N3CCCC3)CC2)n2nccc2n1 (stereo not drawn) | -1.86%
40 | CCCn1cc(C(=O)NC(CC(=O)O)c2ccco2)c(C)n1 (stereo not drawn) | -61.4%
41 | CCCc1nc(C(C)(C)NC(=O)c2ccnn2C)no1 | -10.5%
42 | CC(=O)N1CCCC2(C1)CN(C(=O)Cc1ccccc1)CCO2 (stereo not drawn) | -83.9%

Row | Compound | cytotoxicity at 10 µM
43 | Cc1ccccc1[C@@H]1CN(Cc2ccc(C(F)(F)F)nc2)C[C@H]1C(=O)O | 5.33%
44 | Cc1nonc1NC(=O)c1ccc(F)c(COCC2CC2)c1 | 18.6%
45 | CN(Cc1noc(C(C)(C)C)n1)Cc1ccccc1N1CCCC1 | -1.78%
46 | CN(C)CCCNCCC(c1ccccc1)C1CCOC(C)(C)C1 (stereo not drawn) | -7.91%
47 | c1cn2c(n1)CN(CC1CC1)CC(CN1CCOCC1)C2 (stereo not drawn) | 1.49%
48 | CCOc1ccc(S(=O)(=O)NC(=O)CC2CCCO2)cc1 (stereo not drawn) | -16.3%
49 | CN(Cc1ccon1)C(=O)CN1C(=O)OC(C)(C)C1=O | -108%
50 | Cc1nc(Cn2cc(C#N)c(=O)c3ccccc32)no1 | 9.95%
51 | Cc1ccc(S(=O)(=O)N2C[C@@H]3C[C@@H](NC(=O)C(C)(C)C)[C@@H]3C2)cc1 | -3.81%
52 | CN(C)C(=O)CN1CC[C@]2(CN(CC3CC3)C[C@H]2c2ccccc2)C1=O | 1.46%
53 | O=S(=O)(CCNC1CCc2ncnn2C1)c1ccccc1 (stereo not drawn) | -5.58%
54 | O=c1[nH]c2ncccc2n1C1CCCC1 | 10.6%
55 | CSCC[C@H](N)C(=O)N1CC(Oc2ccccc2C)C1 | 0.897%
56 | CCC(C)(C)NC(=O)c1scnc1Cl | -0.47%
57 | CC(C)C(C)NC(=O)CCN1C(=O)CCc2cc(F)ccc21 (stereo not drawn) | 8.91%
58 | N#Cc1ccc(OCC(O)CN2CCN(c3nccs3)CC2)cc1 (stereo not drawn) | 2.06%
59 | CC(C)c1cccc(N2CCCC3(CCC(=O)N(C4CC4)C3)C2)n1 (stereo not drawn) | -5.01%
60 | COCCNc1ccc(CC2CCCN(C3CCOCC3)C2)nn1 (stereo not drawn) | 6.38%
61 | CCc1nc(C2CCCN2Cc2noc(Cc3ccccc3)n2)no1 (stereo not drawn) | 1.29%
62 | CCCNC(=O)c1cc2c(s1)CCN2c1ncccn1 | -105%
63 | Cc1ccc(CC2COc3ccccc3C2)c(N)n1 (stereo not drawn) | -7.12%

Row | Compound | cytotoxicity at 10 µM
64 | O=C1NCC(c2ccc(F)cc2)Cc2[nH]c(CCN3CCCC3)nc21 (stereo not drawn) | -0.65%
65 | COCc1nc2ncc3c(=O)n(-c4ccc(OC)cc4)ccc3n2n1 | 8.1%
66 | Fc1ccc(F)c(CN2CCC(c3n[nH]c4ncccc34)CC2)c1 | -25.4%
67 | Cc1nc(C)n(CC2CN(CCc3ccccc3Cl)CCO2)n1 (stereo not drawn) | -0.431%
68 | Cc1noc(CCCC(=O)N2CSCC2C(=O)NCC2CC2)n1 (stereo not drawn) | -44.9%
69 | Cn1cccc1C(=O)N1CC[C@H]2[C@@H]1CCC(=O)N2c1ccccc1 | -6.53%
70 | CSCCCNc1nccc(-c2cc(C(=O)O)ccn2)n1 | 3.49%
71 | CNc1cc2c(nn1)CCN(C(=O)c1ccc3c(c1)CCC3)C2 | 3.15%
72 | Cc1nc(CN2C(=O)C[C@@H]3[C@@H]2CCN3S(C)(=O)=O)cs1 | -131%
73 | Cc1cn2nc(N3CCN(Cc4c(C)noc4C)CC3)sc2n1 | -8.81%
74 | Cc1cccc(N(C)S(=O)(=O)c2cc(C(=O)O)cs2)c1C | -0.731%
75 | Cc1cc(CNCc2c(C(C)C)nn(C)c2N2CCOCC2)no1 | 16.5%
76 | CC(=O)N1CCc2[nH]cnc2C12CCN(CC1CCOC1)CC2 (stereo not drawn) | -8.46%
77 | Cc1ccc(C(CNCc2cccnc2)N2CCOCC2)s1 (stereo not drawn) | 4.03%
78 | Cc1nc(N)ncc1C(=O)N1CCCC(CCc2ccc(F)c(F)c2)C1 (stereo not drawn) | -4.51%
79 | Cc1nc(CN(Cc2ccc3c(c2)OCCO3)C2CCCC2)no1 | -9.19%
80 | CN(C)CCN1CCC2(CCN(C(=O)c3ccncc3)CC2)C1=O | 0.0515%
81 | CN(C)C(CNC(=O)NCCc1cccc(O)c1)c1ccco1 (stereo not drawn) | -4.36%
82 | COc1ccc(N2CCCC3(C2)CN(c2cccnc2)CCO3)cc1 (stereo not drawn) | 6.59%
83 | O=C(NCC(c1ccc(F)cc1)N1CCOCC1)Nc1cn[nH]c1 (stereo not drawn) | -15%
